Data reported in ChEMBL document CHEMBL1158715, “Eremophilane-type sesquiterpene derivatives from Senecio aegyptius var. discoideus” (J Nat Prod, 2005).
The source made the active and inactive calls. The rule behind the calls is not given here.

How the values were obtained:
Format in all cases: functional, organism-based
Serratia sp. [1] = assay: Antimicrobial activity against Serratia El-U 9213 at 400 ug/ml
Method in brief: (§1)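 Filter paper disk diffusion on nutrient agar seeded with the test bacterium. Disks were soaked in the test solution for 30 s, then placed on the agar surface. Plates were incubated at 30 °C for 2 days. Five replicates were run per compound at each concentration. Ampicillin at 200 and 400 μg/mL served as the reference.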

Serratia sp. [2] = assay: Antimicrobial activity against Serratia El-U 9213 at 200 ug/ml; method in brief: as §1
Bacillus cereus [3] = assay: Antimicrobial activity against Bacillus cereus El-U 8180 at 400 ug/ml; method in brief: as §1
Bacillus cereus [4] = assay: Antimicrobial activity against Bacillus cereus El-U 8180 at 200 ug/ml; method in brief: as §1

| SMILES | Activity (Serratia sp. [1]) | Activity (Serratia sp. [2]) | Activity (Bacillus cereus [3]) | Activity (Bacillus cereus [4]) |
| --- | --- | --- | --- | --- |
| CC1=C2C[C@]3(C)[C@@H](C)CC[C@H]4O[C@]43C[C@@]2(O)OC1=O | Active | Active | Active | Active |
| CO[C@@]12C[C@@]34O[C@@H]3CC[C@H](C)[C@@]4(C)CC1=C(C)C(=O)O2 | inactive | inactive | Active | Active |
| CC1=C2C[C@@]3(C)C(=C[C@@]2(O)OC1=O)[C@H](O)CC[C@@H]3C | Active | Active | Active | Active |
| CO[C@@]12C=C3[C@H](O)CC[C@H](C)[C@@]3(C)CC1=C(C)C(=O)O2 | Active | Active | Active | Active |
| CC1=C2C[C@@]3(C)C(=C[C@H]2OC1=O)[C@H](O)CC[C@@H]3C | inactive | inactive | Active | Active |
| CO[C@@]12C[C@@H]3C(=O)CC[C@H](C)[C@@]3(C)CC1=C(C)C(=O)N2 | inactive | inactive | Active | Active |
